{"source": "ChEMBL document CHEMBL1153058", "about": "“Cycloaspeptides F and G, Cyclic Pentapeptides from a Cordyceps-colonizing isolate of Isaria farinosa” (2009)", "key": {"HeLa": {"system": "HeLa", "assay": "Cytotoxicity against human HeLa cells after 48 hrs by MTT assay", "type": "functional", "outline": "(§1)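 MTT assay: 10^4 cells per well, attached overnight. Cells exposed for 4 h at 37 °C, 5% CO2, to compound serially diluted in medium from a 10 mg/mL DMSO stock, vehicle 0.2% DMSO. Medium then replaced with fresh DMEM and growth continued 48 h. MTT 0.5 mg/mL added for 3 h in the dark, formazan dissolved in DMSO, absorbance read at 540 nm. GI50 derived.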"}, "MCF7": {"system": "MCF7", "assay": "Cytotoxicity against human MCF7 cells after 48 hrs by MTT assay", "type": "functional", "conditions": "MCF7, 48 h", "outline": "as §1"}}, "note": "Where a SMILES comes first, the peptide text is derived from it. [ ]: non-standard residue; d: D form. The star is where a group is joined. βGlc = OC[C@H]1O[C@@H](*)[C@H](O)[C@@H](O)[C@@H]1O; NMeY = CN[C@@H](Cc1ccc(O)cc1)C(=O)O; NMeF = CN[C@@H](Cc1ccccc1)C(=O)O; 2Abz = Nc1ccccc1C(=O)O"}
{"compound": "CS[C@]1(CO)C(=O)N(C)[C@](Cc2ccccc2)(SC)C(=O)N1C", "note": "[BISDETHIODI(METHYLTHIO)HYALODENDRIN]", "values": [{"measurement": "GI50", "setting": "HeLa", "result": "> 113", "unit": "µM"}, {"measurement": "GI50", "setting": "MCF7", "result": 113, "unit": "µM"}]}
{"compound": "CC(C)C[C@@H]1NC(=O)[C@H](Cc2ccccc2)N(C)C(=O)[C@H](C)NC(=O)c2ccccc2NC(=O)[C@H](Cc2ccc(O)cc2)N(C)C1=O", "note": "[CYCLOASPEPTIDE A] (cyclo([2Abz]A[NMeF]L[NMeY]))", "values": [{"measurement": "GI50", "setting": "HeLa", "result": 31.2, "unit": "µM"}, {"measurement": "GI50", "setting": "MCF7", "result": 23.4, "unit": "µM"}]}
{"compound": "CC(C)C[C@@H]1NC(=O)[C@H](Cc2ccccc2)N(C)C(=O)[C@H](C)NC(=O)c2ccccc2NC(=O)[C@H](Cc2ccc(O[C@@H]3O[C@H](CO)[C@@H](O)[C@H](O)[C@H]3O)cc2)N(C)C1=O", "note": "[Cycloaspeptide F] (cyclo([2Abz]A[NMeF]L[NMeY](βGlc)))", "values": [{"measurement": "GI50", "setting": "HeLa", "result": 49.8, "unit": "µM"}, {"measurement": "GI50", "setting": "MCF7", "result": 18.7, "unit": "µM"}]}
{"compound": "CC(C)C[C@@H]1NC(=O)[C@H](Cc2ccc(O)cc2)N(C)C(=O)[C@H](C)NC(=O)c2ccccc2NC(=O)[C@H](Cc2ccc(O)cc2)N(C)C1=O", "note": "[Cycloaspeptide G] (cyclo([2Abz]A[NMeY]L[NMeY]))", "values": [{"measurement": "GI50", "setting": "HeLa", "result": 30.4, "unit": "µM"}, {"measurement": "GI50", "setting": "MCF7", "result": 15.2, "unit": "µM"}]}
{"compound": "O=c1[nH]cc(F)c(=O)[nH]1", "note": "[FLUOROURACIL]", "values": [{"measurement": "GI50", "setting": "HeLa", "result": 10, "unit": "µM"}, {"measurement": "GI50", "setting": "MCF7", "result": 15, "unit": "µM"}]}
{"compound": "CC(C)C[C@@H]1NC(=O)[C@H](Cc2ccccc2)NC(=O)[C@H](C)NC(=O)c2ccccc2NC(=O)[C@H](Cc2ccc(O)cc2)N(C)C1=O", "note": "[cycloaspeptide C] (cyclo([2Abz]AFL[NMeY]))", "values": [{"measurement": "GI50", "setting": "HeLa", "result": "> 63.4", "unit": "µM"}, {"measurement": "GI50", "setting": "MCF7", "result": 31.9, "unit": "µM"}]}
